Data as given in publication PMC4390475 (Journal of pharmaceutical sciences, 2015).

Tests used:
P-gp = experiment: Bi-directional permeability study using Caco-2 cells; conditions: human; for Papp A→B at 120 min, 1 μM: Caco-2, pH 6, Papp A–B (mean); for Papp B→A at 120 min, 1 μM: Caco-2, pH 7.4, Papp B-A (mean)
[1] = Stability in simulated gastric fluid; type: in vitro ADME; conditions: SGF pH 1.2 with pepsin, 37°C, 60 min
Procedure, shortened: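 Simulated gastric fluid (pH 1.2) contained 3.2 g/L porcine pepsin, 2 g/L NaCl and 8 mL/L 6 N HCl, stored at 2–8°C and pre-warmed to 37°C. […] Reactions were stopped with 0.1 M sodium carbonate and chilled acetonitrile containing ¹³C internal standard, filtered, and analysed by LC-MS; content is expressed relative to initial.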

[2] = orally administered, 225 mg/kg; cited from earlier work
Stability in plasma [3] = type: in vitro ADME; conditions: human plasma diluted 1:1 with PBS, 15 μM, up to 1 h, 37°C
[4] = Metabolic stability using pooled human liver microsomes; type: in vitro ADME; conditions: 10 and 50 μM, active microsomes, up to 60 min, 37°C
CYP1A2 = biological target: T1, CYP1A2 (Homo sapiens, UniProt P05177); experiment: CYP inhibition in human liver microsomes; type: in vitro ADME; conditions: 1 or 10 μM test article, 20 min, 37°C
T1 sequence (P05177 1-516): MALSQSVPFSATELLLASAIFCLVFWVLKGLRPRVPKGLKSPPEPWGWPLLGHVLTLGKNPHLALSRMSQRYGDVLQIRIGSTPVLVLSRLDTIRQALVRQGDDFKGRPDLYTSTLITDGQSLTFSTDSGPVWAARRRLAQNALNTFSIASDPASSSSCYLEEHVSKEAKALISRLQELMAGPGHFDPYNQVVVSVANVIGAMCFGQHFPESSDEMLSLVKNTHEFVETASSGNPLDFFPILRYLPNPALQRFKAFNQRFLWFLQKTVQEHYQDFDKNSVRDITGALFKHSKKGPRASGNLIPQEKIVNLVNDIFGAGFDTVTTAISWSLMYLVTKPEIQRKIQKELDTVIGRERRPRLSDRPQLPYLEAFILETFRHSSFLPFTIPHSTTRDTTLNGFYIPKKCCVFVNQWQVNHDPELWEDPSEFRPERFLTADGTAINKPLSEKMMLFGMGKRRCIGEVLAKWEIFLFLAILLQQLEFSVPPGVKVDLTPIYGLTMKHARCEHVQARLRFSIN
Procedure, shortened: (§1)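 Pooled human liver microsomes (0.5 mg/mL), 2.5 mM NADPH, 3.3 mM MgCl₂, 0.1 M phosphate pH 7.4, 0.3% DMSO, probe cocktail near Km: phenacetin 25 μM (1A2), bupropion 25 μM (2B6), diclofenac 10 μM (2C9), mephenytoin 20 μM (2C19), bufuralol 10 μM (2D6), testosterone 50 μM and midazolam 4 μM (3A4). Cold acetonitrile quench; LC-MS/MS metabolite peak-area ratio over mean control ×100; n = 3.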

CYP3A4 = CYP3A4 (Homo sapiens, UniProt P08684); experiment: CYP inhibition in human liver microsomes; type: in vitro ADME; conditions: 1 or 10 μM test article, 20 min, 37°C
Chain of CYP3A4 (P08684 whole entry): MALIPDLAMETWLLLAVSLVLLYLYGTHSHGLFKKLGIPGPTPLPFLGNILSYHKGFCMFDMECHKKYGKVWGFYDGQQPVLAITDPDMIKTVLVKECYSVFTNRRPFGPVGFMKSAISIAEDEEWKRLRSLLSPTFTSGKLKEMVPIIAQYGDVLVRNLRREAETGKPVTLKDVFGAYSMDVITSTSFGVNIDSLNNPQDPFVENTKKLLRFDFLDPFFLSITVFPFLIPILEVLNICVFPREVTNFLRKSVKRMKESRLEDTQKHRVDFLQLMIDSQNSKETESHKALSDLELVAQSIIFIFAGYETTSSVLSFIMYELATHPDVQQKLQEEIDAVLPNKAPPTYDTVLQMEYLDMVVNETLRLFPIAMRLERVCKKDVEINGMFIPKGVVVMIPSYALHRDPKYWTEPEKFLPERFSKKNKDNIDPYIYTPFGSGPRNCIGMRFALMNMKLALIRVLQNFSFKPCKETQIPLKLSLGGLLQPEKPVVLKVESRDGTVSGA
Procedure, shortened: as §1

CYP2B6 = biological target: T2, CYP2B6 (Homo sapiens, UniProt P20813); experiment: CYP inhibition in human liver microsomes; type: in vitro ADME; conditions: 1 or 10 μM test article, 20 min, 37°C
T2 sequence (P20813 1-491): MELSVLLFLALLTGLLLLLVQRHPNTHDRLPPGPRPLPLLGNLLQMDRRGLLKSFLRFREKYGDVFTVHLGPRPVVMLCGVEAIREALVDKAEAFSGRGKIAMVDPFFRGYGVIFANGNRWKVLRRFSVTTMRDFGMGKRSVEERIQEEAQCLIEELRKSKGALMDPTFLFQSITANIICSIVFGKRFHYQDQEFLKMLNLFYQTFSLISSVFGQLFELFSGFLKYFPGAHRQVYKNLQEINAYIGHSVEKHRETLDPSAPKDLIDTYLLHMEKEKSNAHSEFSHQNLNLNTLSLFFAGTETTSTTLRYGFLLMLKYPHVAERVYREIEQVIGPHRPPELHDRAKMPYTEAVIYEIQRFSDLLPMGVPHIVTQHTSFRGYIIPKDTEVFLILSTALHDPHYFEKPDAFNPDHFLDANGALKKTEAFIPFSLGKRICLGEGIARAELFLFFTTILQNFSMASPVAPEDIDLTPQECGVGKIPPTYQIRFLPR
Procedure, shortened: as §1

rat plasma proteins = experiment: Plasma protein binding by gel filtration; type: in vitro ADME, Sprague Dawley rat; conditions: 2 h, 37°C
Procedure, shortened: (§2)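 Test compound (2.65, 13.3 and 40.0 μM final) was incubated in plasma for 2 h at 37°C. Bound compound was separated on Sephadex G-25 by spin filtration (5 min, 200 × g). Eluates were run in duplicate: EDTA addition, chloroform:methanol extraction, acetonitrile precipitation, then LC-MS/MS (MRM 751 → 195, positive ESI) against 15 plasma standards from 0 to 66.7 μM. Eluate concentration was corrected for protein dilution, measured by microbiuret against BSA standards. % bound = corrected/total (mean ± SD, n = 3).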

dog plasma proteins = experiment: Plasma protein binding by gel filtration; type: in vitro ADME, beagle dog; conditions: 2.7, 13.3 and 40.0 μM, 2 h, 37°C
Procedure, shortened: as §2

Stability in plasma [5] = type: in vitro ADME; conditions: mouse plasma diluted 1:1 with PBS, 15 μM, up to 1 h, 37°C
CYP2C9 = CYP2C9 (Homo sapiens, UniProt P11712); experiment: CYP inhibition in human liver microsomes; type: in vitro ADME; conditions: 1 or 10 μM test article, 20 min, 37°C
Chain of CYP2C9 (P11712 whole entry): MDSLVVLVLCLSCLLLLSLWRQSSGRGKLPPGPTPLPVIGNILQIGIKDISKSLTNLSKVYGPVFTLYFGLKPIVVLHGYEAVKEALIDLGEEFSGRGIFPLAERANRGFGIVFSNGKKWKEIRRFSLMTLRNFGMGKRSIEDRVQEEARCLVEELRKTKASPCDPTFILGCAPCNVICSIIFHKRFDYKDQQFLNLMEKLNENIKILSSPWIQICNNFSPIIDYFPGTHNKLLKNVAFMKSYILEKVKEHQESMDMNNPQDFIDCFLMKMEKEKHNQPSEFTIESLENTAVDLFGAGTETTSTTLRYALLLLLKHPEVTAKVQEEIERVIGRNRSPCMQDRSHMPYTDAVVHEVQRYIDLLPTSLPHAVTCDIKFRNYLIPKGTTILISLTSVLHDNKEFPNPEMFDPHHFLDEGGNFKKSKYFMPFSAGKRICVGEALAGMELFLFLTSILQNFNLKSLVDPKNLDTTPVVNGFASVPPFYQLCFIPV
Procedure, shortened: as §1

human plasma proteins = experiment: Plasma protein binding by gel filtration; type: in vitro ADME; conditions: 2 h, 37°C
Procedure, shortened: as §2

[6] = Permeability through Transwell plate not containing Caco-2 cells; type: in vitro ADME; conditions: 24-well Transwell plate not containing Caco-2 cells
Procedure, shortened: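 This run repeated the Caco-2 bi-directional protocol in a Transwell plate without cells. Test compound (10 and 50 μM final) in HBSS, pH 7.4, was placed in duplicate wells for each direction. Receiver aliquots were taken at 30, 60, 90 and 120 min into 10 mM EDTA and replaced with fresh medium. Donor wells were sampled at start and end for recovery. Analysis was LC-MS/MS (positive ESI, MRM), and Papp was calculated from dQ/dt, receiver volume, membrane area and initial concentration.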

CYP2D6 = CYP2D6 (Homo sapiens, UniProt P10635); experiment: CYP inhibition in human liver microsomes; type: in vitro ADME; conditions: 1 or 10 μM test article, 20 min, 37°C
Chain of CYP2D6 (P10635 whole entry): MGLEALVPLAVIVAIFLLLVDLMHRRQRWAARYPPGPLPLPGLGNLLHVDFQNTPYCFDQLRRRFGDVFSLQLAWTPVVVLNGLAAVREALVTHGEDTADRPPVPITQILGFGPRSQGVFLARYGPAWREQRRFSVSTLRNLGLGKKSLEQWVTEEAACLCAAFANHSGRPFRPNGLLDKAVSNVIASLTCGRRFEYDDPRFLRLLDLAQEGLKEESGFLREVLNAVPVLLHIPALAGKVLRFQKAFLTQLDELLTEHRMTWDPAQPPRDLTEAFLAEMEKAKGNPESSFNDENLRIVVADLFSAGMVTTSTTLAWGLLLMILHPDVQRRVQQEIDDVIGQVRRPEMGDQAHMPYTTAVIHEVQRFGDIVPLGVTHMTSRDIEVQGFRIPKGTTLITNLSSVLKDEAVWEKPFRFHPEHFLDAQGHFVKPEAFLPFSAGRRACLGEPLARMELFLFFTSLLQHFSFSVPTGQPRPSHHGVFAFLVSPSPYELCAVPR
Procedure, shortened: as §1

CYP2C19 = CYP2C19 (Homo sapiens, UniProt P33261); experiment: CYP inhibition in human liver microsomes; type: in vitro ADME; conditions: 1 or 10 μM test article, 20 min, 37°C
Chain of CYP2C19 (P33261 whole entry): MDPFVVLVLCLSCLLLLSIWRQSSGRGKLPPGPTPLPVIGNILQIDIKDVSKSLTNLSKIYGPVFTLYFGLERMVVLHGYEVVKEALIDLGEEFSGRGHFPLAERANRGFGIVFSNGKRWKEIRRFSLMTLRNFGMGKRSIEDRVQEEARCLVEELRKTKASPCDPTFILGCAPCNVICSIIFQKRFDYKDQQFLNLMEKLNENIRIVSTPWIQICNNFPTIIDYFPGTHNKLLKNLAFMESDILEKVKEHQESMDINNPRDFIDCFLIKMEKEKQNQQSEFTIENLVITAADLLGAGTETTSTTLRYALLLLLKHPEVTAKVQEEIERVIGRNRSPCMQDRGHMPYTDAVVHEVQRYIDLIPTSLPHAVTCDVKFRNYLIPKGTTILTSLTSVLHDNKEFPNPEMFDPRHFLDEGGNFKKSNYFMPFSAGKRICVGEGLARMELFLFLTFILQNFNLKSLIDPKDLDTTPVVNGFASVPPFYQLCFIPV
Procedure, shortened: as §1

[7] = Stability in acidic aqueous buffered solutions; type: physicochemical; conditions: for stability in acidic buffer: 48 h, 25°C/60%RH
Procedure, shortened: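 Test compound at 10 mg/mL was held in USP buffers: hydrochloric acid (pH 1.40), acetate (pH 4.50) and phosphate (pH 6.80). Incubation was at 25°C/60% RH in sealed, light-protected glass vials. Aliquots taken at 1, 3, 6, 24 and 48 h were diluted 10-fold and analysed by LC-MS, as for the microsomal stability samples.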

Caco-2 cells = experiment: Bi-directional permeability study using Caco-2 cells; conditions: for % Recovery of Test Article A–B (mean) / % Recovery of Test Article B-A (mean): end of experiment
Stability in plasma [8] = type: in vitro ADME; conditions: dog plasma diluted 1:1 with PBS, 15 μM, up to 1 h, 37°C
Stability in plasma [9] = type: in vitro ADME; conditions: rat plasma diluted 1:1 with PBS, 15 μM, up to 1 h, 37°C
[10] = negative control; cited from earlier work

C[C@H]1O[C@@H](O[C@H]2[C@@H](O)C[C@H](O[C@H]3[C@@H](O)C[C@H](O[C@H]4CC[C@@]5(C)[C@H](CC[C@@H]6[C@@H]5C[C@@H](O)[C@]5(C)[C@@H](C7=CC(=O)OC7)CC[C@]65O)C4)O[C@@H]3C)O[C@@H]2C)C[C@H](O)[C@@H]1O [digoxin, reference compound]
Papp A→B at 120 min, 1 μM (P-gp; 1 μM + 100 μM ketoconazole): 3.7 ×10⁻⁶ cm/s
Papp A→B at 120 min, 1 μM (P-gp; 1 μM, control): 3.1 ×10⁻⁶ cm/s
Papp B→A at 120 min, 1 μM (P-gp; 1 μM + 100 μM ketoconazole): 1.8 ×10⁻⁶ cm/s
Papp B→A at 120 min, 1 μM (P-gp; 1 μM, control): 8.6 ×10⁻⁶ cm/s

O=C(NCCCN(CCCCN(CCCNC(=O)c1cccc(=O)n1O)C(=O)c1cccc(=O)n1O)C(=O)c1cccc(=O)n1O)c1cccc(=O)n1O [3,4,3-LI(1,2-HOPO)]
% of the initial content remained in simulated gastric fluid ([1]; 1 μM): 76%
% of the initial content remained in simulated gastric fluid ([1]; 10 μM): 72%
plasma concentration [2]: less than 2 μg/mL
stability in plasma (% of test article remaining) (Stability in plasma [3]): No degradation
% of test article remaining (metabolic stability) [4]: no loss of parent test article
% CYP activity relative to control (CYP1A2): none of the CYP isoforms were significantly influenced
% CYP activity relative to control (CYP3A4): none of the CYP isoforms were significantly influenced
% CYP activity relative to control (CYP2B6): none of the CYP isoforms were significantly influenced
% protein-bound (rat plasma proteins; 2.65 μM): below the lower limit of quantitation
extent of plasma protein binding (rank among species) (rat plasma proteins; 2.7, 13.3 and 40.0 μM): lowest
extent of plasma protein binding (rank among species) (dog plasma proteins): greatest
stability in plasma (% of test article remaining) (Stability in plasma [5]): No degradation
% CYP activity relative to control (CYP2C9): none of the CYP isoforms were significantly influenced
% protein-bound (human plasma proteins; 2.65 μM): below the lower limit of quantitation
extent of plasma protein binding (rank among species) (human plasma proteins; 2.7, 13.3 and 40.0 μM): intermediate
permeation of the Transwell membrane in the absence of Caco-2 cells [6]: detectable levels
% CYP activity relative to control (CYP2D6): none of the CYP isoforms were significantly influenced
% CYP activity relative to control (CYP2C19): none of the CYP isoforms were significantly influenced
stability in acidic buffer ([7]; acetate buffer USP pH 4.50, 10 mg/mL): stable
stability in acidic buffer ([7]; hydrochloric acid buffer USP pH 1.40, 10 mg/mL): stable
stability in hydrochloric acid buffer without pepsin ([7]; pH 1.4, 3 h): stable
stability in acidic buffer ([7]; phosphate buffer USP pH 6.80, 10 mg/mL): stable
% Recovery of Test Article A–B (mean) (Caco-2 cells; 10 μM + 100 μM ketoconazole): 120.6%
% Recovery of Test Article B-A (mean) (Caco-2 cells; 10 μM + 100 μM ketoconazole): 90.3%
% Recovery of Test Article A–B (mean) (Caco-2 cells; 10 μM): 112.2%
% Recovery of Test Article B-A (mean) (Caco-2 cells; 10 μM): 87.2%
% Recovery of Test Article A–B (mean) (Caco-2 cells; 50 μM + 100 μM ketoconazole): 114.9%
% Recovery of Test Article B-A (mean) (Caco-2 cells; 50 μM + 100 μM ketoconazole): 85.7%
% Recovery of Test Article A–B (mean) (Caco-2 cells; 50 μM): 105.5%
% Recovery of Test Article B-A (mean) (Caco-2 cells; 50 μM): 97.6%
concentration in the receiving wells (Caco-2 cells; 10 and 50 μM solutions, lower limit of quantitation): < 0.5 µM
permeability across the Caco-2 monolayer (Caco-2 cells; bi-directional, 10 and 50 μM): not permeable
stability in plasma (% of test article remaining) (Stability in plasma [8]): No degradation
stability in plasma (% of test article remaining) (Stability in plasma [9]): No degradation

CC(C)NCC(O)COc1cccc2ccccc12 (stereo not drawn) [propranolol]
stability in gastric fluid [10]: stable
